From ChEMBL document CHEMBL5036308, “Chiral Alkyl Groups at Position 3(1') of Pyropheophorbide-a Specify Uptake and Retention by Tumor Cells and Are Essential for Effective Photodynamic Therapy” (J Med Chem, 2021)
Activity calls are given as the source filed them. No cut-off for these calls is given here.

Assays:
[1] = Drug uptake in human HN-143 T-EC cells assessed as drug retention at 1600 nM incubated for 24 hrs in presence of 10% fetal bovine by fluorescent microscopy imaging based analysis; assay type: ADME, cell-based; details: 1.6 µM
How it was run: (§1)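 Cells incubated 24 h in medium with 10% serum and 1600 nM PS, then chased in PS-free medium for up to 72 h with daily medium changes. Cellular PS was measured daily by fluorescence microscopy; net fluorescence intensity per full image frame was quantified in arbitrary units.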

[2] = Drug uptake in human FaDu-124 cell membrane assessed as drug internalization at 1600 nM incubated for 30 mins at 37 degC; assay type: ADME, cell-based; details: fadu-124, 0.5 h, 1.6 µM
How it was run: (§2)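 FaDu-124 cells, 30 min on ice in serum-free DMEM with 1600 nM PS, then cell-associated fluorescence imaged. For diffusion into cells, cultures were then held 30 min at 37°C in fresh serum-free medium and imaged again.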

[3] = Drug uptake in human HN-143 T-EC cells assessed as drug retention at 1600 nM incubated for 24 hrs in presence of 10% fetal bovine serum measured after 72 hrs chase period by fluorescent microscopy imaging based analysis; assay type: ADME, cell-based; details: 1.6 µM; how it was run: as §1
FaDu-124 = assay: Binding affinity to human FaDu-124 cell membrane surface measured at 1600 nM incubated for 30 mins at 0 degC; assay type: tissue-based; how it was run: as §2
[4] = Solubility of the compound; assay type: physicochemical
[5] = Drug uptake in human HN-143-T-EC cells assessed as drug retention in endoplasmic reticulum measured after 72 hrs by fluorescent microscopy; assay type: ADME, cell-based
[6] = Drug uptake in human HN-85 T-EC cells assessed as drug retention at 1600 nM incubated for 24 hrs in presence of 10% fetal bovine serum measured after 24 hrs chase period by fluorescent microscopy; assay type: ADME, cell-based; details: 1.6 µM
[7] = Photoreactivation in human HN-85 T-EC cells at 100 to 400 nM in presence of 10% fetal bovine serum under 3 J/cm^2 light for 9 mins measured after 24 hrs by Western blotting analysis; details: 0.15 h, 0.4 µM
[8] = Drug uptake in human HN-143-T-EC cells assessed as drug retention in mitochondria measured after 72 hrs chase period by fluorescent microscopy; assay type: ADME
[9] = Drug uptake in human HN-143 T-EC cells assessed as slow release by measuring drug retention at 1600 nM incubated for 24 hrs in presence of 10% fetal bovine serum measured after 48 hrs chase period by fluorescent microscopy imaging based analysis; assay type: ADME, cell-based; details: 1.6 µM; how it was run: as §1
HN-143 T-EC = assay: Binding affinity to human HN-143 T-EC cell membrane surface measured at 1600 nM incubated for 30 min; assay type: tissue-based
[10] = Drug uptake in human HNT1 cells assessed as drug retention at 1600 nM incubated for 24 hrs in presence of 10% fetal bovine serum measured after 24 hrs chase period by fluorescent microscopy; assay type: ADME, cell-based; details: hnt1, 24 h, 1.6 µM
HNT1 = assay: Binding affinity to human HNT1 cell plasma membrane with CFSE-labeled HN-87 T-Fb assessed as drug retention at 1600 nM incubated for 24 hrs in presence of 10% fetal bovine serum measured after 24 hrs chase period by fluorescent microscopy; assay type: cell membranes
How it was run: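 HNT1 cells (p 72) co-cultured on collagen-1 with CFSE-stained HN-87 T-Fb fibroblasts (added to 24 h-old tumor cultures, grown 3–7 days to confluence). Treated 24 h with DMEM + 10% FBS and 1600 nM PS, chased 24 h in DMEM + 10% FBS, then fluorescence imaged under identical conditions.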

TEC1-2 = assay: Binding affinity to human TEC1-2 cell plasma membrane assessed as drug retention at 1600 nM incubated for 24 hrs in presence of 10% fetal bovine serum measured after 48 hrs chase period by fluorescent microscopy; assay type: cell membranes
[11] = Lipophilicity, logP of the compound; assay type: physicochemical; details: octanol/water

| Structure (SMILES) | Drug uptake [1] | Drug uptake [3] | Activity (FaDu-124) | Drug uptake [5] | Drug uptake [8] | other results |
| --- | --- | --- | --- | --- | --- | --- |
| CCCCCCSC(C)c1c(C)c2cc3nc(c4c5[nH]c(cc6nc(cc1[nH]2)C(C)=C6CC)c(C)c5C(=O)C4)[C@@H](CCC(=O)O)C3C (some centres not stated) | Active | Active | Active | – | – | Drug uptake [2]: Active |
| CCCCCCCCc1c(C)c2cc3nc(c4c5[nH]c(cc6nc(cc1[nH]2)C(C)=C6CC)c(C)c5C(=O)C4)[C@@H](CCC(=O)O)C3C (some centres not stated) | Not Active | Active | – | – | – | solubility [4]: Soluble |
| CCCCC(C)OC(C)c1c(C)c2cc3nc(c4c5[nH]c(cc6nc(cc1[nH]2)C(C)=C6CC)c(C)c5C(=O)C4)[C@@H](CCC(=O)OC)C3C (some centres not stated) | – | Active | – | Active | Active | Drug uptake [6]: Not Active; Drug metabolism [7]: Metabolite_Detected; Drug uptake [9]: Active |
| CCCCCCOCc1c(C)c2cc3nc(c4c5[nH]c(cc6nc(cc1[nH]2)C(C)=C6CC)c(C)c5C(=O)C4)[C@@H](CCC(=O)O)C3C (some centres not stated) | – | – | – | – | – | Activity (HN-143 T-EC): Active |
| CCCCC(C)OC(C)c1c(C)c2cc3nc(c4c5[nH]c(cc6nc(cc1[nH]2)C(C)=C6CC)c(C)c5C(=O)C4)[C@@H](CCC(=O)O)C3C (some centres not stated) | Active | Active | – | Active | Active | Activity (HN-143 T-EC): Active; Drug uptake [10]: Active; Drug uptake [6]: Not Active |
| CCCCC(C)OCc1c(C)c2cc3nc(c4c5[nH]c(cc6nc(cc1[nH]2)C(C)=C6CC)c(C)c5C(=O)C4)[C@@H](CCC(=O)OC)C3C (some centres not stated) | – | – | – | – | – | Activity (HNT1): inactive; Activity (TEC1-2): inactive |
| C=Cc1c(C)c2cc3nc(c4c5[nH]c(cc6nc(cc1[nH]2)C(C)=C6CC)c(C)c5C(=O)C4)[C@@H](CCC(=O)O)C3C (some centres not stated) | – | – | inactive | – | – | – |
| CCCCCCSC(C)c1c(C)c2cc3nc(c4c5[nH]c(cc6nc(cc1[nH]2)C(C)=C6CC)c(C)c5C(=O)C4)[C@@H](CCC(=O)OC)C3C (some centres not stated) | – | Active | Active | – | – | Drug uptake [2]: Active |
| CCCCCCOC(CCC)c1c(C)c2cc3nc(c4c5[nH]c(cc6nc(cc1[nH]2)C(C)=C6CC)c(C)c5C(=O)C4)[C@@H](CCC(=O)O)C3C (some centres not stated) | Active | Active | – | Active | Active | logP [11]: 6.01 |
